Experimental data from ChEMBL document CHEMBL4145683, “Total Synthesis and Structure-Activity Relationships Study of Odilorhabdins, a New Class of Peptides Showing Potent Antibacterial Activity” (J Med Chem, 2018).
In brackets after ≈: the same amount, converted by molar mass. Positions of bridges follow the written chain, without caps; N, C: chain ends. Non-standard residues stand in square brackets, D forms with d. Residues, ends and D or L forms follow the SMILES beside them. *: point of attachment. Dab(3S-OH) = NC[C@H](O)[C@H](N)C(=O)O; ΔZArg = N=C(N)NCC/C=C(\N)C(=O)O; aThr = C[C@H](O)[C@H](N)C(=O)O; dOrn = NCCC[C@@H](N)C(=O)O; X1 = CC[C@H](C)CCCCC(=O)*; Dab = NCC[C@H](N)C(=O)O; NH(CH2)4NH2 = NCCCCN*

Key:
Escherichia coli [1] = experiment: Inhibition of bacterial protein synthesis in cell-free Escherichia coli incubated for 1 hr and measured for every 20 mins by bacterial cell-free transcription-translation assay; format: functional; details: Escherichia coli
Summary of the method: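 E. coli cell-free coupled transcription-translation used a GFP gene in pEXP5-CT as template, started with 1 μg plasmid in 50 μL reactions. Feed buffer was added at 30 min, with incubation at 30 °C. Fluorescence (ex 475/em 520 nm) was read every 20 min. IC50 was taken at 1 h after feed addition from a four-parameter log(inhibitor)–response fit. Duplicates.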

Klebsiella pneumoniae [2] = experiment: Antimicrobial activity against Klebsiella pneumoniae ATCC 43816 by broth microdilution method; format: functional
Summary of the method: (§1)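 Broth microdilution MIC per CLSI M07-A10, with inoculum prepared by direct colony suspension. Reference strains were from ATCC and NCTC.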

Escherichia coli [3] = experiment: microbe, parasite or virus in culture; details: ATCC 25922
Klebsiella pneumoniae [4] = experiment: Antimicrobial activity against Klebsiella pneumoniae ATCC BAA-2473 by broth microdilution method; format: functional; summary of the method: as §1
Escherichia coli [5] = experiment: Antimicrobial activity against Escherichia coli ATCC BAA-2340 by broth microdilution method; format: functional; summary of the method: as §1
Enterobacter cloacae = experiment: Antimicrobial activity against Enterobacter cloacae ATCC BAA-2468 by broth microdilution method; format: functional
Escherichia coli [6] = experiment: Antimicrobial activity against Escherichia coli ATCC BAA-2452 by broth microdilution method; format: functional; summary of the method: as §1
Klebsiella pneumoniae [7] = experiment: Antimicrobial activity against Klebsiella pneumoniae ATCC BAA-1905 by broth microdilution method; format: functional; summary of the method: as §1
Klebsiella pneumoniae [8] = experiment: Antimicrobial activity against Klebsiella pneumoniae NCTC 13442 by broth microdilution method; format: functional
Summary of the method: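 CLSI broth microdilution with direct colony suspension inoculum, per CLSI M07-A10. Reference strain taken from the NCTC collection.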

Klebsiella pneumoniae [9] = experiment: Antimicrobial activity against Klebsiella pneumoniae ATCC BAA-1904 by broth microdilution method; format: functional; summary of the method: as §1
Escherichia coli [10] = experiment: Antimicrobial activity against Escherichia coli ATCC BAA-2469 by broth microdilution method; format: functional; summary of the method: as §1
Klebsiella pneumoniae [11] = experiment: Antimicrobial activity against Klebsiella pneumoniae ATCC 13883 by broth microdilution method; format: functional; summary of the method: as §1
Klebsiella pneumoniae [12] = experiment: Antimicrobial activity against Klebsiella pneumoniae ATCC BAA-2472 by broth microdilution method; format: functional; summary of the method: as §1
Klebsiella pneumoniae [13] = experiment: Antimicrobial activity against Klebsiella pneumoniae NCTC 13439 by broth microdilution method; format: functional; summary of the method: as §1
Klebsiella pneumoniae [14] = experiment: Antimicrobial activity against Klebsiella pneumoniae NCTC 13443 by broth microdilution method; format: functional; summary of the method: as §1
Klebsiella pneumoniae [15] = experiment: Antimicrobial activity against Klebsiella pneumoniae ATCC BAA-2146 by broth microdilution method; format: functional; summary of the method: as §1
Klebsiella pneumoniae [16] = experiment: Antimicrobial activity against Klebsiella pneumoniae NCTC 13438 by broth microdilution method; format: functional; summary of the method: as §1
[17] = Klebsiella pneumoniae, ATCC 43816, read-out: MIC

Compound: N=C(N)NCC/C=C(\NC(=O)[C@H](CCCCN)NC(=O)[C@H](Cc1cnc[nH]1)NC(=O)[C@@H]1CCCN1C(=O)[C@@H](CCCN)NC(=O)CNC(=O)[C@@H](NC(=O)[C@@H](NC(=O)[C@@H](N)CCCCN)[C@@H](O)CN)[C@@H](O)CN)C(=O)N[C@@H](CCCCN)C(=O)O (H-K[Dab(3S-OH)][Dab(3S-OH)]G[dOrn]PHK[ΔZArg]K-OH)
- IC50 (Escherichia coli [1]): 360 nM
- MIC (Klebsiella pneumoniae [2]; [17]): 4 µg/mL (≈ 3.35 µM)
- MIC (Escherichia coli [3]): 16 µg/mL (≈ 13.4 µM)

Compound: N=C(N)NCC/C=C(\NC(=O)[C@H](CCCCN)NC(=O)[C@H](Cc1cnc[nH]1)NC(=O)[C@@H]1CCCN1C(=O)[C@@H](CCCN)NC(=O)CNC(=O)[C@H](CCN)NC(=O)[C@@H](NC(=O)[C@@H](N)CCCCN)[C@@H](O)CN)C(=O)N[C@@H](CCCCN)C(=O)NCCCCN (H-K[Dab(3S-OH)][Dab]G[dOrn]PHK[ΔZArg]K-{NH(CH2)4NH2})
- IC50 (Escherichia coli [1]): 1100 nM
- MIC (Klebsiella pneumoniae [2]; [17]): 4 µg/mL (≈ 3.2 µM)
- MIC (Escherichia coli [3]): 4 µg/mL (≈ 3.2 µM)

Compound: C[C@H](O)[C@H](NC(=O)[C@@H](NC(=O)[C@@H](N)CCCCN)[C@@H](O)CN)C(=O)NCC(=O)N[C@H](CCCN)C(=O)N1CCC[C@H]1C(=O)N[C@@H](Cc1cnc[nH]1)C(=O)N[C@@H](CCCCN)C(=O)N/C(=C\CCNC(=N)N)C(=O)N[C@@H](CCCCN)C(=O)NCCCCN (H-K[Dab(3S-OH)][aThr]G[dOrn]PHK[ΔZArg]K-{NH(CH2)4NH2})
- IC50 (Escherichia coli [1]): 1000 nM
- MIC (Klebsiella pneumoniae [2]; [17]): 8 µg/mL (≈ 6.4 µM)
- MIC (Escherichia coli [3]): 8 µg/mL (≈ 6.4 µM)

Compound: N=C(N)NCC/C=C(\NC(=O)[C@H](CCCCN)NC(=O)[C@H](Cc1cnc[nH]1)NC(=O)[C@@H]1CCCN1C(=O)[C@@H](CCCN)NC(=O)CNC(=O)[C@@H](NC(=O)[C@H](CCN)NC(=O)[C@@H](N)CCCCN)[C@@H](O)CN)C(=O)N[C@@H](CCCCN)C(=O)NCCCCN (H-K[Dab][Dab(3S-OH)]G[dOrn]PHK[ΔZArg]K-{NH(CH2)4NH2})
- IC50 (Escherichia coli [1]): 5910 nM
- MIC (Klebsiella pneumoniae [2]; [17]): 64 µg/mL (≈ 51.3 µM)
- MIC (Escherichia coli [3]): > 64 µg/mL

Compound: CC[C@H](C)CCCCC(=O)N[C@@H](CCN)C(=O)N[C@H](C(=O)N[C@@H](CCN)C(=O)N[C@H]1CCNC(=O)[C@H]([C@@H](C)O)NC(=O)[C@H](CCN)NC(=O)[C@H](CCN)NC(=O)[C@H](CC(C)C)NC(=O)[C@@H](Cc2ccccc2)NC(=O)[C@H](CCN)NC1=O)[C@@H](C)O (X1-[Dab]T[Dab][Dab][Dab][dF]L[Dab][Dab]T; lactam 4-C)
- MIC (Klebsiella pneumoniae [4]): 0.5 µg/mL (≈ 0.415 µM)
- MIC (Escherichia coli [5]): 0.5 µg/mL (≈ 0.415 µM)
- MIC (Enterobacter cloacae): 0.5 µg/mL (≈ 0.415 µM)
- MIC (Escherichia coli [6]): 0.5 µg/mL (≈ 0.415 µM)
- MIC (Klebsiella pneumoniae [7]): 0.5 µg/mL (≈ 0.415 µM)
- MIC (Klebsiella pneumoniae [8]): 0.5 µg/mL (≈ 0.415 µM)
- MIC (Klebsiella pneumoniae [9]): 0.5 µg/mL (≈ 0.415 µM)
- MIC (Klebsiella pneumoniae [2]; [17]): 0.5 µg/mL (≈ 0.415 µM)
- MIC (Escherichia coli [10]): 0.5 µg/mL (≈ 0.415 µM)
- MIC (Klebsiella pneumoniae [11]): 1 µg/mL (≈ 0.831 µM)
- MIC (Escherichia coli [3]): 0.5 µg/mL (≈ 0.415 µM)
- MIC (Klebsiella pneumoniae [12]): 0.5 µg/mL (≈ 0.415 µM)
- MIC (Klebsiella pneumoniae [13]): 0.5 µg/mL (≈ 0.415 µM)
- MIC (Klebsiella pneumoniae [14]): 0.5 µg/mL (≈ 0.415 µM)
- MIC (Klebsiella pneumoniae [15]): 1 µg/mL (≈ 0.831 µM)
- MIC (Klebsiella pneumoniae [16]): 0.5 µg/mL (≈ 0.415 µM)

Compound: CO/N=C(\C(=O)N[C@@H]1C(=O)N2C(C(=O)O)=C(CSc3nc(=O)c(O)nn3C)CS[C@H]12)c1csc(N)n1 [CEFTRIAXONE]
- MIC (Klebsiella pneumoniae [4]): > 64 µg/mL
- MIC (Escherichia coli [5]): > 64 µg/mL
- MIC (Enterobacter cloacae): > 64 µg/mL
- MIC (Escherichia coli [6]): > 64 µg/mL
- MIC (Klebsiella pneumoniae [7]): > 64 µg/mL
- MIC (Klebsiella pneumoniae [8]): 8 µg/mL (≈ 14.4 µM)
- MIC (Klebsiella pneumoniae [9]): > 64 µg/mL
- MIC (Klebsiella pneumoniae [2]; [17]): ≤ 0.125 µg/mL
- MIC (Escherichia coli [10]): > 64 µg/mL
- MIC (Klebsiella pneumoniae [11]): < 0.25 µg/mL
- MIC (Escherichia coli [3]): < 0.25 µg/mL
- MIC (Klebsiella pneumoniae [12]): > 64 µg/mL
- MIC (Klebsiella pneumoniae [13]): > 64 µg/mL
- MIC (Klebsiella pneumoniae [14]): > 64 µg/mL
- MIC (Klebsiella pneumoniae [15]): > 64 µg/mL
- MIC (Klebsiella pneumoniae [16]): > 64 µg/mL

Compound: C[C@@H](O)[C@H]1C(=O)N2C(C(=O)O)=C(SCCNC=N)C[C@H]12 [IMIPENEM ANHYDROUS]
- MIC (Klebsiella pneumoniae [4]): > 64 µg/mL
- MIC (Escherichia coli [5]): 32 µg/mL (≈ 107 µM)
- MIC (Enterobacter cloacae): > 64 µg/mL
- MIC (Escherichia coli [6]): > 64 µg/mL
- MIC (Klebsiella pneumoniae [7]): > 64 µg/mL
- MIC (Klebsiella pneumoniae [8]): > 64 µg/mL
- MIC (Klebsiella pneumoniae [9]): 64 µg/mL (≈ 214 µM)
- MIC (Klebsiella pneumoniae [2]; [17]): 1 µg/mL (≈ 3.34 µM)
- MIC (Escherichia coli [10]): > 64 µg/mL
- MIC (Klebsiella pneumoniae [11]): 2 µg/mL (≈ 6.68 µM)
- MIC (Escherichia coli [3]): 0.5 µg/mL (≈ 1.67 µM)
- MIC (Klebsiella pneumoniae [12]): > 64 µg/mL
- MIC (Klebsiella pneumoniae [13]): 64 µg/mL (≈ 214 µM)
- MIC (Klebsiella pneumoniae [14]): > 64 µg/mL
- MIC (Klebsiella pneumoniae [15]): > 64 µg/mL
- MIC (Klebsiella pneumoniae [16]): > 64 µg/mL

Compound: GENTAMICIN
- MIC (Klebsiella pneumoniae [4]): > 64 µg/mL
- MIC (Escherichia coli [5]): 1 µg/mL
- MIC (Enterobacter cloacae): > 64 µg/mL
- MIC (Escherichia coli [6]): > 64 µg/mL
- MIC (Klebsiella pneumoniae [7]): 32 µg/mL
- MIC (Klebsiella pneumoniae [8]): 0.25 µg/mL
- MIC (Klebsiella pneumoniae [9]): 16 µg/mL
- MIC (Klebsiella pneumoniae [2]): 0.25 µg/mL
- MIC (Escherichia coli [10]): > 64 µg/mL
- MIC (Klebsiella pneumoniae [11]): 1 µg/mL
- MIC (Klebsiella pneumoniae [12]): > 64 µg/mL
- MIC (Klebsiella pneumoniae [13]): 1 µg/mL
- MIC (Klebsiella pneumoniae [14]): > 64 µg/mL
- MIC (Klebsiella pneumoniae [15]): > 64 µg/mL
- MIC (Klebsiella pneumoniae [16]): 2 µg/mL
